From publication PMC4836388 (ACS chemical biology, 2015)
“Also recorded” adds a separate entry of the source.

Legend:
[1] = system: HIV-1BaL virions; test: sulfhydryl reagent treat/wash viral infection assay; format: cell-based; conditions: HOS cells
[2] = system: HIV-1BaL pseudovirus; test: single-round pseudoviral infection luciferase reporter assay; format: cell-based; conditions: for inhibition of pseudotyped HIV-1BaL infection by sulfhydryl reagent: reagent not removed
[3] = system: pseudotyped HIV-1BaL virus; test: virolysis assay; conditions: HIV-1BaL pseudotyped virions
[4] = system: HIV-1BaL pseudovirus; test: 2G12 mechanism of action infection assay; format: cell-based; conditions: ligand added after virus bound to cells at 4 °C
Method in brief: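 HIV-1BaL.01 Env pseudovirus (pNL4-3.Luc+ R− E− backbone, made in HEK-293T, iodixanol-gradient purified) bound to prechilled HOS.T4.R5 cells (preseeded 24 h, 8000/well) 4 h at 4 °C. Cells washed twice cold, then exposed to serially diluted test antibody for 30 min steps at 4 °C and 23 °C, then 24 h at 37 °C. Medium wash; lysis at 48 h; luciferase (1 mM D-luciferin). Enfuvirtide control wells; triplicate; infection relative to virus without inhibitor.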

[5] = system: pseudotyped HIV-1BaL virions; test: protein inhibition of virolysis; conditions: with 10 μM 1, 14 μM 2 or 50 μM 8 (EC80)

| Molecule | virus infectivity after reagent treatment and removal [1] | inhibition of pseudotyped HIV-1BaL infection by sulfhydryl reagent [2] | other results |
| --- | --- | --- | --- |
| O=C(O)CCP(CCC(=O)O)CCC(=O)O [TCEP, tris(2-carboxyethyl)phosphine] | did not cause significant dose-dependent reduction | inhibit | – |
| NC(=O)CI [IAAm, iodoacetamide] | – | inhibit | – |
| CC[C@H](C)[C@H](NC(=O)[C@@H](N)CCCNC(=N)N)C(=O)N[C@@H](CC(N)=O)C(=O)N[C@@H](CC(N)=O)C(=O)N[C@H](C(=O)N1C[C@@H](n2cc([C]34[CH]5[CH]6[CH]7[CH]3[Fe]6754389%10[CH]4[CH]3[CH]8[CH]9[CH]4%10)nn2)C[C@H]1C(=O)N[C@@H](Cc1c[nH]c2ccccc12)C(=O)N[C@@H](CO)C(=O)N[C@@H](CCC(=O)O)C(=O)N[C@@H](C)C(=O)N[C@@H](CCSC)C(=O)N[C@@H](CCSC)C(=O)NCCC(=O)N[C@@H](CCC(N)=O)C(=O)NCCC(=O)N[C@@H](CSC1CC(=O)N(CCC(=O)NCCCOCCOCCOCCCNC(=O)CCN2C(=O)CC(SC[C@H](NC(=O)CCNC(=O)[C@H](CCC(N)=O)NC(=O)CCNC(=O)[C@H](CCSC)NC(=O)[C@H](CCSC)NC(=O)[C@H](C)NC(=O)[C@H](CCC(=O)O)NC(=O)[C@H](CO)NC(=O)[C@H](Cc3c[nH]c4ccccc34)NC(=O)[C@@H]3C[C@H](n4cc([C]56[CH]7[CH]8[CH]9[CH]5[Fe]89765%10%11%12[CH]6[CH]5[CH]%10[CH]%11[CH]6%12)nn4)CN3C(=O)[C@@H](NC(=O)[C@H](CC(N)=O)NC(=O)[C@H](CC(N)=O)NC(=O)[C@@H](NC(=O)[C@@H](N)CCCNC(=N)N)[C@@H](C)CC)[C@@H](C)CC)C(N)=O)C2=O)C1=O)C(N)=O)[C@@H](C)CC (stereo partly drawn) [1a] | – | – | p24 release (in words) [3]: did not induce p24 release; inhibition of HIV-1 infection (in words) ([2]; HIV-1BaL pseudotyped virions): powerful inhibitor of HIV-1 infection, comparable to 1 |
| enfuvirtide [T20] | – | – | infection with six-helix bundle formation delayed by low temperature [4]: blocked infection |
| O[C@@H](CS)[C@@H](O)CS (racemic) [DTT, dithiothreitol] | did not cause significant dose-dependent reduction | inhibit | – |
| cyanovirin-N: lectin that binds high-mannose glycans in the gp120 outer domain (protein, UniProt P81180 1-101, looked up) Cyanovirin-N: LGKFSQTCYNSAIQGSVLTSTCERTNGGYNTSSIDLNSVIENVDGSLKWQPSNFIETCRNTQLAGSSELAAECKTRAQQFVSTKINLDDHIANIDGTLKYE | – | – | inhibition of PTT-induced p24 release by protein ligand [5]: did not inhibit p24 release; also recorded: no inhibition of p24 release |
